From ChEMBL document CHEMBL4007456, “Heterocyclyl Tetracyclines. 1. 7-Trifluoromethyl-8-Pyrrolidinyltetracyclines: Potent, Broad Spectrum Antibacterial Agents with Enhanced Activity against Pseudomonas aeruginosa” (2017)
Values after ≈ are worked out from the molar mass of the structure shown.

Assays:
Assay type in all cases: functional
Acinetobacter baumannii = experiment: Antibacterial activity against gram-negative Acinetobacter baumannii AB250 by CLSI method
In short: (§1)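 Broth microdilution MIC per CLSI in cation-adjusted Mueller Hinton broth, prepared fresh and held at 4 °C. Defibrinated horse blood added where appropriate. Compounds serially diluted in sterile deionized water. Strains from ATCC unless otherwise noted. Runs accepted when comparator antibiotics fell within QC ranges for ATCC quality control strains.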

[1] = system: Stenotrophomonas maltophilia; experiment: Antibacterial activity against gram-negative Stenotrophomonas maltophilia SM256 by CLSI method; in short: as §1
Burkholderia cenocepacia = experiment: Antibacterial activity against gram-negative Burkholderia cenocepacia BC240 by CLSI method
In short: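 Defibrinated horse blood added where appropriate. Compounds serially diluted in sterile deionized water. Strains from ATCC unless otherwise noted. Runs accepted when comparator antibiotics fell within QC ranges for ATCC quality control strains.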

Enterococcus faecalis = experiment: Antibacterial activity against gram-positive Enterococcus faecalis EFs327 harboring tet(M) by CLSI method
In short: (§2)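 CLSI broth microdilution MIC in fresh cation-adjusted Mueller Hinton broth, supplemented with defibrinated horse blood where appropriate. Compounds serially diluted in sterile deionized water. Runs accepted when comparator antibiotics against ATCC quality-control strains fell within recommended ranges.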

Enterococcus faecium = experiment: Antibacterial activity against gram-positive Enterococcus faecium EFm404 harboring tet(M) by CLSI method; in short: as §2
Klebsiella pneumoniae = experiment: Antibacterial activity against gram-negative Klebsiella pneumoniae KP457 harboring blacTX-M-15 extended spectrum beta-lactamase gene by CLSI method; in short: as §2
Proteus mirabilis = experiment: Antibacterial activity against gram-negative Proteus mirabilis PM385 by CLSI method; in short: as §1
Pseudomonas aeruginosa = experiment: Antibacterial activity against gram-negative Pseudomonas aeruginosa PA555 by CLSI method; in short: as §1
Enterobacter cloacae = experiment: Antibacterial activity against gram-negative Enterobacter cloacae EC1603 harboring tet(A) by CLSI method; in short: as §2
Staphylococcus aureus [2] = experiment: Antibacterial activity against gram-positive Staphylococcus aureus SA101 by CLSI method; in short: as §1
Staphylococcus aureus [3] = experiment: Antibacterial activity against gram-positive Staphylococcus aureus SA161 harboring tet(M) by CLSI method; in short: as §2
Staphylococcus aureus [4] = experiment: Antibacterial activity against gram-positive Staphylococcus aureus SA158 harboring tet(K) by CLSI method; in short: as §2
Streptococcus pneumoniae = experiment: Antibacterial activity against gram-positive Streptococcus pneumoniae SP160 harboring tet(M) by CLSI method; in short: as §2
Escherichia coli [5] = experiment: Antibacterial activity against gram-negative Escherichia coli EC107 by CLSI method; in short: as §1
Escherichia coli [6] = experiment: Antibacterial activity against gram-negative Escherichia coli EC155 harboring tet(A) by CLSI method; in short: as §2

| SMILES | MIC (Acinetobacter baumannii) [mg/L] | MIC [1] [mg/L] | MIC (Burkholderia cenocepacia) [mg/L] | MIC (Enterococcus faecalis) [mg/L] | MIC (Enterococcus faecium) [mg/L] | MIC (Klebsiella pneumoniae) [mg/L] | MIC (Proteus mirabilis) [mg/L] | MIC (Pseudomonas aeruginosa) [mg/L] | MIC (Enterobacter cloacae) [mg/L] | MIC (Staphylococcus aureus [2]) [mg/L] | MIC (Staphylococcus aureus [3]) [mg/L] | MIC (Staphylococcus aureus [4]) [mg/L] | MIC (Streptococcus pneumoniae) [mg/L] | MIC (Escherichia coli [5]) [mg/L] | MIC (Escherichia coli [6]) [mg/L] |
| --- | --- | --- | --- | --- | --- | --- | --- | --- | --- | --- | --- | --- | --- | --- | --- |
| CCCN1CCC[C@H]1c1cc(O)c2c(c1C(F)(F)F)C[C@H]1C[C@H]3[C@H](N(C)C)C(O)=C(C(N)=O)C(=O)[C@@]3(O)C(O)=C1C2=O | 4 (≈ 6.74 µM) | 4 (≈ 6.74 µM) | 16 (≈ 27 µM) | 1 (≈ 1.68 µM) | 1 (≈ 1.68 µM) | 16 (≈ 27 µM) | 8 (≈ 13.5 µM) | > 32 | 32 (≈ 53.9 µM) | 0.25 (≈ 0.421 µM) | 1 (≈ 1.68 µM) | 0.125 (≈ 0.211 µM) | ≤ 0.0156 | 1 (≈ 1.68 µM) | 2 (≈ 3.37 µM) |
| CC(C)CN1CCC[C@H]1c1cc(O)c2c(c1C(F)(F)F)C[C@H]1C[C@H]3[C@H](N(C)C)C(O)=C(C(N)=O)C(=O)[C@@]3(O)C(O)=C1C2=O | > 32 | > 32 | > 32 | 1 (≈ 1.65 µM) | 1 (≈ 1.65 µM) | > 32 | > 32 | > 32 | > 32 | 2 (≈ 3.29 µM) | 2 (≈ 3.29 µM) | 1 (≈ 1.65 µM) | 0.5 (≈ 0.823 µM) | 4 (≈ 6.58 µM) | > 32 |
| CC1CCNC1c1cc(O)c2c(c1C(F)(F)F)C[C@H]1C[C@H]3[C@H](N(C)C)C(O)=C(C(N)=O)C(=O)[C@@]3(O)C(O)=C1C2=O (stereo not given in full) | 1 (≈ 1.77 µM) | 0.5 (≈ 0.884 µM) | 4 (≈ 7.07 µM) | 1 (≈ 1.77 µM) | 0.5 (≈ 0.884 µM) | 1 (≈ 1.77 µM) | 2 (≈ 3.54 µM) | 8 (≈ 14.1 µM) | 2 (≈ 3.54 µM) | 0.125 (≈ 0.221 µM) | 8 (≈ 14.1 µM) | ≤ 0.0156 | ≤ 0.0156 | ≤ 0.0156 | 2 (≈ 3.54 µM) |
| CC(C)N1CCC[C@H]1c1cc(O)c2c(c1C(F)(F)F)C[C@H]1C[C@H]3[C@H](N(C)C)C(O)=C(C(N)=O)C(=O)[C@@]3(O)C(O)=C1C2=O | 2 (≈ 3.37 µM) | 4 (≈ 6.74 µM) | 16 (≈ 27 µM) | 0.5 (≈ 0.842 µM) | 0.25 (≈ 0.421 µM) | 8 (≈ 13.5 µM) | 4 (≈ 6.74 µM) | 32 (≈ 53.9 µM) | 16 (≈ 27 µM) | 0.125 (≈ 0.211 µM) | 2 (≈ 3.37 µM) | 0.0625 (≈ 0.105 µM) | ≤ 0.0156 | 0.125 (≈ 0.211 µM) | 1 (≈ 1.68 µM) |
| COc1c(C2CCCN2)cc(O)c2c1C[C@H]1C[C@H]3[C@H](N(C)C)C(O)=C(C(N)=O)C(=O)[C@@]3(O)C(O)=C1C2=O (stereo not given in full) | > 32 | > 32 | > 32 | 32 (≈ 62.3 µM) | 16 (≈ 31.2 µM) | 2 (≈ 3.89 µM) | 4 (≈ 7.79 µM) | 32 (≈ 62.3 µM) | > 32 | 8 (≈ 15.6 µM) | > 32 | 2 (≈ 3.89 µM) | 4 (≈ 7.79 µM) | 2 (≈ 3.89 µM) | > 32 |
| CN(C)[C@@H]1C(O)=C(C(N)=O)C(=O)[C@@]2(O)C(O)=C3C(=O)c4c(O)cc([C@@H]5CCCN5)c(F)c4C[C@H]3C[C@@H]12 | 32 (≈ 63.8 µM) | 8 (≈ 16 µM) | > 32 | 32 (≈ 63.8 µM) | 4 (≈ 7.98 µM) | 0.5 (≈ 0.997 µM) | 0.25 (≈ 0.498 µM) | 8 (≈ 16 µM) | 32 (≈ 63.8 µM) | 0.5 (≈ 0.997 µM) | > 32 | 0.125 (≈ 0.249 µM) | 1 (≈ 1.99 µM) | 0.125 (≈ 0.249 µM) | 16 (≈ 31.9 µM) |
| CN(C)[C@@H]1C(O)=C(C(N)=O)C(=O)[C@@]2(O)C(O)=C3C(=O)c4c(O)cc([C@H]5CCCN5)c(C(F)(F)F)c4C[C@H]3C[C@@H]12 | 2 (≈ 3.63 µM) | 1 (≈ 1.81 µM) | 8 (≈ 14.5 µM) | 16 (≈ 29 µM) | 4 (≈ 7.25 µM) | 0.125 (≈ 0.227 µM) | 0.5 (≈ 0.907 µM) | 8 (≈ 14.5 µM) | 8 (≈ 14.5 µM) | 0.125 (≈ 0.227 µM) | 16 (≈ 29 µM) | 0.0312 (≈ 0.0566 µM) | 1 (≈ 1.81 µM) | ≤ 0.0156 | 2 (≈ 3.63 µM) |
| CC1CCN(C)C1c1cc(O)c2c(c1C(F)(F)F)C[C@H]1C[C@H]3[C@H](N(C)C)C(O)=C(C(N)=O)C(=O)[C@@]3(O)C(O)=C1C2=O (stereo not given in full) | 8 (≈ 13.8 µM) | 1 (≈ 1.73 µM) | 16 (≈ 27.6 µM) | 4 (≈ 6.9 µM) | 2 (≈ 3.45 µM) | 4 (≈ 6.9 µM) | 8 (≈ 13.8 µM) | 32 (≈ 55.2 µM) | 2 (≈ 3.45 µM) | 0.5 (≈ 0.863 µM) | 4 (≈ 6.9 µM) | 0.0312 (≈ 0.0538 µM) | ≤ 0.0156 | 0.0625 (≈ 0.108 µM) | 2 (≈ 3.45 µM) |
| CCN1CCC[C@H]1c1cc(O)c2c(c1C(F)(F)F)C[C@H]1C[C@H]3[C@H](N(C)C)C(O)=C(C(N)=O)C(=O)[C@@]3(O)C(O)=C1C2=O | 1 (≈ 1.73 µM) | 1 (≈ 1.73 µM) | 8 (≈ 13.8 µM) | 0.5 (≈ 0.863 µM) | 0.125 (≈ 0.216 µM) | 4 (≈ 6.9 µM) | 4 (≈ 6.9 µM) | 32 (≈ 55.2 µM) | 4 (≈ 6.9 µM) | 0.0312 (≈ 0.0538 µM) | 1 (≈ 1.73 µM) | ≤ 0.0156 | ≤ 0.0156 | ≤ 0.0156 | 0.5 (≈ 0.863 µM) |
| CC1CCC(c2cc(O)c3c(c2C(F)(F)F)C[C@H]2C[C@H]4[C@H](N(C)C)C(O)=C(C(N)=O)C(=O)[C@@]4(O)C(O)=C2C3=O)N1C (stereo not given in full) | 2 (≈ 3.45 µM) | 2 (≈ 3.45 µM) | 8 (≈ 13.8 µM) | 2 (≈ 3.45 µM) | 1 (≈ 1.73 µM) | 8 (≈ 13.8 µM) | 4 (≈ 6.9 µM) | > 32 | 16 (≈ 27.6 µM) | 0.5 (≈ 0.863 µM) | 1 (≈ 1.73 µM) | 0.125 (≈ 0.216 µM) | 0.0312 (≈ 0.0538 µM) | 0.5 (≈ 0.863 µM) | 2 (≈ 3.45 µM) |
| CN(C)[C@@H]1C(O)=C(C(N)=O)C(=O)[C@@]2(O)C(O)=C3C(=O)c4c(O)cc([C@@H]5CCCN5C)c(C(F)(F)F)c4C[C@H]3C[C@@H]12 | 0.25 (≈ 0.442 µM) | 0.125 (≈ 0.221 µM) | 4 (≈ 7.07 µM) |  |  | 2 (≈ 3.54 µM) |  | 8 (≈ 14.1 µM) |  | 0.125 (≈ 0.221 µM) | 2 (≈ 3.54 µM) | ≤ 0.0156 | ≤ 0.0156 | 0.0312 (≈ 0.0552 µM) | 0.5 (≈ 0.884 µM) |
| CN(C)c1c(C2CCCN2)cc(O)c2c1C[C@H]1C[C@H]3[C@H](N(C)C)C(O)=C(C(N)=O)C(=O)[C@@]3(O)C(O)=C1C2=O (stereo not given in full) | > 32 | 32 (≈ 60.8 µM) | > 32 |  |  |  |  |  |  | 2 (≈ 3.8 µM) | 32 (≈ 60.8 µM) | 1 (≈ 1.9 µM) | 2 (≈ 3.8 µM) | 2 (≈ 3.8 µM) | 32 (≈ 60.8 µM) |
